Assay results from ChEMBL document CHEMBL4270522, “Halogenated trimethoprim derivatives as multidrug-resistant Staphylococcus aureus therapeutics” (Bioorg Med Chem, 2018).
pIC50: −log10 of the molar value. In brackets after ≈: the same amount, converted by molar mass.

Key:
Staphylococcus aureus [1] = experiment: Antibacterial activity against hospital-associated methicillin-resistant Staphylococcus aureus COL at 5 ug after 18 to 20 hrs by CLSI disk diffusion assay; type: functional; conditions: read-out: DIZ
In short: (§1)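 Disk diffusion on 4 mm Mueller-Hinton agar swabbed with about 10^8 CFU/mL suspension in PBS; 6 mm paper disk loaded with 5 µg compound in DMSO; 37 °C ambient air for 18–20 h; diameter of the complete inhibition zone measured in mm with callipers from the plate back; at least three independent experiments, mean with standard error; 6 mm means no inhibition.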

Staphylococcus aureus [2] = experiment: Bactericidal activity against methicillin-resistant Staphylococcus aureus USA300 preincubated for 20 hrs followed by agar plating and measured after 18 to 20 hrs; type: functional
In short: (§2)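 MBC taken from broth microdilution (final about 10^5 CFU/mL, Mueller-Hinton broth, 37 °C for 20 h). Clear wells (basal optical density) were spread on TSA plates and incubated at 37 °C for 18–20 h. The lowest concentration giving no colonies is reported. At least triplicate.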

Staphylococcus aureus [3] = experiment: Antibacterial activity against methicillin-susceptible Staphylococcus aureus ATCC 25923 at 5 ug after 18 to 20 hrs by CLSI disk diffusion assay; type: functional; conditions: read-out: DIZ
In short: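 Mueller-Hinton agar, 4 mm deep, swabbed with PBS-diluted overnight TSB culture (~10^8 CFU/mL). Paper disk (6 mm) loaded with compound in DMSO, incubated 37 °C in ambient air. Complete inhibition zone diameter read from plate back with callipers; 6 mm means no inhibition. At least three independent experiments, mean with standard error.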

A549 = experiment: Cytotoxicity against human A549 cells after 24 to 48 hrs by fluorescence-based assay; type: cell-based
In short: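 A549 cells, ~10^4 per well in DMEM, given 2-fold serial dilutions of compound (DMSO stock diluted in DMEM). Incubated at 37 °C, 5% CO2. PrestoBlue added for 1 h, then fluorescence read at excitation 535 nm and emission 610 nm as a measure of viable cells.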

Staphylococcus aureus [4] = experiment: Antibacterial activity against methicillin-susceptible Staphylococcus aureus ATCC 29213 after 20 hrs by CLSI microdilution assay; type: functional; conditions: ATCC 29213, 20 h
Staphylococcus aureus [5] = experiment: Bactericidal activity against methicillin-susceptible Staphylococcus aureus ATCC 29213 preincubated for 20 hrs followed by agar plating and measured after 18 to 20 hrs; type: functional
In short: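 Broth microdilution per CLSI guideline. Compounds diluted 2-fold in MHB from 100 mM DMSO stocks. Inoculum ~10^5 CFU/mL final, from overnight TSB culture diluted in PBS. Plates incubated at 37 °C. Wells without growth by optical density spread on TSA and incubated at 37 °C. MBC is the lowest concentration giving no colonies. At least triplicate.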

Staphylococcus aureus [6] = experiment: Antibacterial activity against hospital-associated methicillin-resistant Staphylococcus aureus COL after 20 hrs by CLSI microdilution assay; type: functional
Staphylococcus aureus [7] = experiment: Antibacterial activity against methicillin-resistant Staphylococcus aureus USA300 at 5 ug after 18 to 20 hrs by CLSI disk diffusion assay; type: functional; conditions: read-out: DIZ; in short: as §1
Staphylococcus aureus [8] = experiment: Bactericidal activity against hospital-associated methicillin-resistant Staphylococcus aureus COL preincubated for 20 hrs followed by agar plating and measured after 18 to 20 hrs; type: functional; in short: as §2
Staphylococcus aureus [9] = experiment: Antibacterial activity against methicillin-resistant Staphylococcus aureus USA300 after 20 hrs by CLSI microdilution assay; type: functional; conditions: USA300, 20 h
Staphylococcus aureus [10] = experiment: microbe, parasite or virus in culture; type: functional; conditions: USA300, 20 h
Staphylococcus aureus [11] = experiment: Potentiation of TMP-Br-mediated antibacterial activity against hospital-associated methicillin-resistant Staphylococcus aureus COL assessed as TMP-Br MIC after 20 hrs by CLSI microdilution assay (reference value: 5 microg/ml); type: functional
Staphylococcus aureus [12] = experiment: Synergistic antibacterial activity against methicillin-susceptible Staphylococcus aureus ATCC 29213 in presence of TMP-Br after 20 hrs by broth microdilution-based checkerboard titration assay; type: functional
Staphylococcus aureus [13] = experiment: Potentiation of TMP-Cl-mediated antibacterial activity against methicillin-resistant Staphylococcus aureus USA300 assessed as TMP-Cl MIC after 20 hrs by CLSI microdilution assay (reference value: 2.50 microg/ml); type: functional; conditions: USA300, 20 h
Staphylococcus aureus [14] = experiment: Synergistic antibacterial activity against methicillin-susceptible Staphylococcus aureus ATCC 29213 in presence of TMP-I after 20 hrs by broth microdilution-based checkerboard titration assay; type: functional
Staphylococcus aureus [15] = experiment: Synergistic antibacterial activity against hospital-associated methicillin-resistant Staphylococcus aureus COL in presence of TMP-I after 20 hrs by broth microdilution-based checkerboard titration assay; type: functional
Staphylococcus aureus [16] = experiment: Synergistic antibacterial activity against hospital-associated methicillin-resistant Staphylococcus aureus COL in presence of TMP-Cl after 20 hrs by broth microdilution-based checkerboard titration assay; type: functional
Staphylococcus aureus [17] = experiment: Synergistic antibacterial activity against methicillin-resistant Staphylococcus aureus USA300 in presence of TMP-Cl after 20 hrs by broth microdilution-based checkerboard titration assay; type: functional
Staphylococcus aureus [18] = experiment: Synergistic antibacterial activity against methicillin-susceptible Staphylococcus aureus ATCC 29213 in presence of TMP-Cl after 20 hrs by broth microdilution-based checkerboard titration assay; type: functional
Staphylococcus aureus [19] = experiment: Potentiation of TMP-Cl-mediated antibacterial activity against hospital-associated methicillin-resistant Staphylococcus aureus COL assessed as TMP-Cl MIC after 20 hrs by CLSI microdilution assay (reference value: 5 microg/ml); type: functional
Staphylococcus aureus [20] = experiment: Potentiation of TMP-mediated antibacterial activity against hospital-associated methicillin-resistant Staphylococcus aureus COL assessed as TMP MIC after 20 hrs by CLSI microdilution assay (reference value: 5 microg/ml); type: functional
Staphylococcus aureus [21] = experiment: Synergistic antibacterial activity against hospital-associated methicillin-resistant Staphylococcus aureus COL in presence of TMP after 20 hrs by broth microdilution-based checkerboard titration assay; type: functional
Staphylococcus aureus [22] = experiment: microbe, parasite or virus in culture; type: functional; conditions: ATCC 29213, 20 h
Staphylococcus aureus [23] = experiment: Synergistic antibacterial activity against methicillin-resistant Staphylococcus aureus USA300 in presence of TMP-I after 20 hrs by broth microdilution-based checkerboard titration assay; type: functional
Staphylococcus aureus [24] = experiment: microbe, parasite or virus in culture; type: functional; conditions: ATCC 29213, 20 h; remark: listed apart in the source
Staphylococcus aureus [25] = experiment: Synergistic antibacterial activity against methicillin-resistant Staphylococcus aureus USA300 in presence of TMP-Br after 20 hrs by broth microdilution-based checkerboard titration assay; type: functional
Staphylococcus aureus [26] = experiment: Synergistic antibacterial activity against methicillin-susceptible Staphylococcus aureus ATCC 29213 in presence of TMP after 20 hrs by broth microdilution-based checkerboard titration assay; type: functional
Staphylococcus aureus [27] = experiment: Potentiation of TMP-I-mediated antibacterial activity against hospital-associated methicillin-resistant Staphylococcus aureus COL assessed as TMP-I MIC after 20 hrs by CLSI microdilution assay (reference value: 2.50 microg/ml); type: functional
Staphylococcus aureus [28] = experiment: microbe, parasite or virus in culture; type: functional; conditions: USA300, 20 h; remark: listed apart in the source
Staphylococcus aureus [29] = experiment: microbe, parasite or virus in culture; type: functional; conditions: ATCC 29213, 20 h; remark: listed apart in the source
Staphylococcus aureus [30] = experiment: Synergistic antibacterial activity against methicillin-resistant Staphylococcus aureus USA300 in presence of TMP after 20 hrs by broth microdilution-based checkerboard titration assay; type: functional
Staphylococcus aureus [31] = experiment: microbe, parasite or virus in culture; type: functional; conditions: ATCC 29213, 20 h; remark: listed apart in the source
Staphylococcus aureus [32] = experiment: Synergistic antibacterial activity against hospital-associated methicillin-resistant Staphylococcus aureus COL in presence of TMP-Br after 20 hrs by broth microdilution-based checkerboard titration assay; type: functional
Staphylococcus aureus [33] = experiment: microbe, parasite or virus in culture; type: functional; conditions: USA300, 20 h; remark: listed apart in the source
Staphylococcus aureus [34] = experiment: Potentiation of sulfamethoxazole-mediated antibacterial activity against methicillin-resistant Staphylococcus aureus USA300 assessed as sulfamethoxazole MIC after 20 hrs by CLSI microdilution assay (reference value: 100 microg/ml); type: functional; conditions: USA300, 20 h
Staphylococcus aureus [35] = experiment: Synergistic antibacterial activity against methicillin-susceptible Staphylococcus aureus ATCC 29213 in presence of sulfamethoxazole after 20 hrs by broth microdilution-based checkerboard titration assay; type: functional
Staphylococcus aureus [36] = experiment: Synergistic antibacterial activity against hospital-associated methicillin-resistant Staphylococcus aureus COL in presence of sulfamethoxazole after 20 hrs by broth microdilution-based checkerboard titration assay; type: functional
Staphylococcus aureus [37] = experiment: Synergistic antibacterial activity against hospital-associated methicillin-resistant Staphylococcus aureus COL assessed as fractional inhibitory concentration index in presence of sulfamethoxazole after 18 hrs by broth microdilution-based checkerboard titration assay; type: functional
Staphylococcus aureus [38] = experiment: Synergistic antibacterial activity against methicillin-resistant Staphylococcus aureus USA300 in presence of sulfamethoxazole after 20 hrs by broth microdilution-based checkerboard titration assay; type: functional
Staphylococcus aureus [39] = experiment: Potentiation of sulfamethoxazole-mediated antibacterial activity against methicillin-susceptible Staphylococcus aureus ATCC 29213 assessed as sulfamethoxazole MIC after 20 hrs by CLSI microdilution assay (reference value: 100 microg/ml); type: functional; conditions: ATCC 29213, 20 h
Staphylococcus aureus [40] = experiment: Potentiation of sulfamethoxazole-mediated antibacterial activity against hospital-associated methicillin-resistant Staphylococcus aureus COL assessed as sulfamethoxazole MIC after 20 hrs by CLSI microdilution assay (reference value: 200 microg/ml); type: functional
Staphylococcus aureus [41] = experiment: Synergistic antibacterial activity against methicillin-susceptible Staphylococcus aureus ATCC 29213 assessed as fractional inhibitory concentration index in presence of sulfamethoxazole after 18 hrs by broth microdilution-based checkerboard titration assay; type: functional
Staphylococcus aureus [42] = experiment: Synergistic antibacterial activity against methicillin-resistant Staphylococcus aureus USA300 assessed as fractional inhibitory concentration index in presence of sulfamethoxazole after 18 hrs by broth microdilution-based checkerboard titration assay; type: functional

COc1ccc(Cc2cnc(N)nc2N)cc1OC [DIAVERIDINE]
zone of inhibition at 5 µg/disc (Staphylococcus aureus [1]): 6 mm
MBC (Staphylococcus aureus [2]): 10 µg/mL (≈ 38.4 µM)
zone of inhibition at 5 µg/disc (Staphylococcus aureus [3]): 8.81 mm
pIC50 (A549): < 3.00
MIC (Staphylococcus aureus [4]): 5 µg/mL (≈ 19.2 µM)
MBC (Staphylococcus aureus [5]): 5 µg/mL (≈ 19.2 µM)
MIC (Staphylococcus aureus [6]): 10 µg/mL (≈ 38.4 µM)
zone of inhibition at 5 µg/disc (Staphylococcus aureus [7]): 6 mm
MBC (Staphylococcus aureus [8]): 20 µg/mL (≈ 76.8 µM)
MIC (Staphylococcus aureus [9]): 5 µg/mL (≈ 19.2 µM)

Cc1cc(NS(=O)(=O)c2ccc(N)cc2)no1 [SULFAMETHOXAZOLE]
MIC (Staphylococcus aureus [10]): 0.08 µg/mL (≈ 0.316 µM)
MIC (Staphylococcus aureus [11]): 0.31 µg/mL
FIC (Staphylococcus aureus [12]): 0.06
MIC (Staphylococcus aureus [13]): 0.16 µg/mL
FIC (Staphylococcus aureus [14]): 0.06
FIC (Staphylococcus aureus [15]): 0.06
MIC (Staphylococcus aureus [4]): 100 µg/mL (≈ 395 µM)
FIC (Staphylococcus aureus [16]): 0.06
MIC (Staphylococcus aureus [6]): 200 µg/mL (≈ 790 µM)
FIC (Staphylococcus aureus [17]): 0.06
FIC (Staphylococcus aureus [18]): 0.06
MIC (Staphylococcus aureus [19]): 0.31 µg/mL
MIC (Staphylococcus aureus [20]): 0.31 µg/mL
FIC (Staphylococcus aureus [21]): 0.06
MIC (Staphylococcus aureus [22]): 0.08 µg/mL (≈ 0.316 µM)
FIC (Staphylococcus aureus [23]): 0.06
MIC (Staphylococcus aureus [24]): 0.08 µg/mL (≈ 0.316 µM)
FIC (Staphylococcus aureus [25]): 0.12
FIC (Staphylococcus aureus [26]): 0.06
MIC (Staphylococcus aureus [27]): 0.16 µg/mL
MIC (Staphylococcus aureus [28]): 0.08 µg/mL (≈ 0.316 µM)
MIC (Staphylococcus aureus [29]): 0.08 µg/mL (≈ 0.316 µM)
FIC (Staphylococcus aureus [30]): 0.06
MIC (Staphylococcus aureus [31]): 0.08 µg/mL (≈ 0.316 µM)
FIC (Staphylococcus aureus [32]): 0.06
MIC (Staphylococcus aureus [33]): 0.16 µg/mL (≈ 0.632 µM)
MIC (Staphylococcus aureus [9]): 100 µg/mL (≈ 395 µM)

COc1cc(Cc2cnc(N)nc2N)cc(OC)c1OC [TRIMETHOPRIM]
MIC (Staphylococcus aureus [34]): 6.25 µg/mL
FIC (Staphylococcus aureus [35]): 0.06
zone of inhibition at 5 µg/disc (Staphylococcus aureus [1]): 6 mm
MBC (Staphylococcus aureus [2]): 2.5 µg/mL (≈ 8.61 µM)
zone of inhibition at 5 µg/disc (Staphylococcus aureus [3]): 20.2 mm
FIC (Staphylococcus aureus [36]): 0.06
fractional inhibitory concentration index (FICI) (Staphylococcus aureus [37]): 0.12
FIC (Staphylococcus aureus [38]): 0.06
MIC (Staphylococcus aureus [4]): 1.25 µg/mL (≈ 4.31 µM)
MBC (Staphylococcus aureus [5]): 1.25 µg/mL (≈ 4.31 µM)
MIC (Staphylococcus aureus [6]): 5 µg/mL (≈ 17.2 µM)
MIC (Staphylococcus aureus [39]): 6.25 µg/mL
zone of inhibition at 5 µg/disc (Staphylococcus aureus [7]): 22.8 mm
MIC (Staphylococcus aureus [40]): 12.5 µg/mL
fractional inhibitory concentration index (FICI) (Staphylococcus aureus [41]): 0.12
fractional inhibitory concentration index (FICI) (Staphylococcus aureus [42]): 0.12
MBC (Staphylococcus aureus [8]): 10 µg/mL (≈ 34.4 µM)
MIC (Staphylococcus aureus [9]): 1.25 µg/mL (≈ 4.31 µM)
